The values that follow come from ChEMBL document CHEMBL1132482, “Discovery of a series of cyclohexylethylamine-containing protein farnesyltransferase inhibitors exhibiting potent cellular activity” (J Med Chem, 1999).

pEC50, pIC50: −log10 of the molar value.

Experiment [1] deals with Protein farnesyltransferase (Rattus norvegicus, UniProt Q02293+Q04631). The experiment can be described thus: In vitro inhibitory activity against Farnesyltransferase (FTase). Format: protein-complex assay. In short, it runs like this:
(§1)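 Compounds were generally tested once, with some tested at n = 2, 4 or 8. Enzyme values are IC50 and cellular values are EC50 (nM). Stated assay reliability is ±50% for the in vitro assay and ±50–100% for the cellular assay. A 3-fold difference is treated as significant.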

Experiment [2] is filed under the species Rattus norvegicus. The experiment can be described thus: Inhibitory activity against whole cell Ras prenylation. Format: functional. Summed up:
as §1

For experiment [3], the species on record is Rattus norvegicus. The experiment can be described thus: Inhibitory activity against whole cell Ras prenylation at a concentration of 300 nM. Format: functional.
For experiment [4], the species on record is Rattus norvegicus. The experiment is described as follows: Inhibitory activity against whole cell Ras prenylation at a concentration of 1000 nM. Format: functional.
The species entered for experiment [5] is Rattus norvegicus. The experiment can be described thus: Inhibitory activity against whole cell Ras prenylation at a concentration of 50 nM. The class given is functional.

As usually defined, the pIC50 is the negative decadic logarithm of the IC50, by convention in mol/L. Higher therefore signals a low IC50. Usually pEC50 stands for the negative decadic logarithm of the EC50, by convention in mol/L. As to `CSCC[C@H](NC(=O)c1ccc(CN(CCC2CCCCC2)C(=O)c2ccccc2)cc1-c1ccccc1C)C(=O)O`, the pIC50 in experiment [1] was 8.96. The compound also had a pEC50 in the experiment listed under Rattus norvegicus [2] of less than 6.00.
`CSCC[C@H](NC(=O)c1ccc(CN[C@H](CSC(C)(C)C)CC2CCCCC2)cc1-c1ccccc1C)C(=O)O` gave a negative-log IC50 (pIC50) in experiment [1] of 9.22. This compound also gave a pEC50 in the experiment listed under Rattus norvegicus [2] of 8.55.
For `CSCC[C@H](NC(=O)c1ccc(CN(CCC2CCCCC2)Cc2ccccc2)cc1-c1ccccc1C)C(=O)O`, in that order: 8.46 and less than 6.00.
In turn, `CSCC[C@H](NC(=O)c1ccc(CN[C@H](CO)CC2CCCCC2)cc1-c1ccccc1)C(=O)O` had a pIC50 in experiment [1] of 8.10.
The term inhibition denotes the share of the control response that was lost under treatment. `COC[C@H](CC1CCCCC1)NCc1ccc(C(=O)N[C@@H](CCSC)C(=O)O)c(-c2ccccc2C)c1`: the pIC50 in experiment [1] was 9.18. For the same compound, in the experiment listed under Rattus norvegicus [3], the inhibition at 0.3 µM was determined as 47%.
`CSCC[C@H](NC(=O)c1ccc(CN[C@H](CO)Cc2ccccc2)cc1-c1ccccc1C)C(=O)O` gave a pIC50 in experiment [1] of 8.34.
`CCSC[C@H](CC1CCCCC1)NCc1ccc(C(=O)N[C@@H](CCS(C)(=O)=O)C(=O)O)c(-c2ccccc2C)c1`: the pIC50 in experiment [1] is 9.00. The same compound gave an inhibition at 0.3 µM in the experiment filed under Rattus norvegicus [3] of 34%.
With `CSCC[C@H](NC(=O)c1ccc(CN[C@H](CSC2CCCCC2)CC2CCCCC2)cc1-c1ccccc1C)C(=O)O`, the pIC50 in experiment [1] was 9.39. Also, the inhibition at 1 µM in the experiment listed under Rattus norvegicus [4] worked out at 80%.
Consider `CSCC[C@H](NC(=O)c1ccc(CN[C@@H](CO)C2CCCCC2)cc1-c1ccccc1C)C(=O)O`, for which the pIC50 in experiment [1] was 8.00.
In experiment [1], `CC[C@H](CC1CCCCC1)NCc1ccc(C(=O)N[C@@H](CCSC)C(=O)O)c(-c2ccccc2C)c1` had a pIC50 of 9.15. The compound further gave a pEC50 in the experiment filed under Rattus norvegicus [2] of less than 6.00.
For `CSCC[C@H](NC(=O)c1ccc(CN(C)CCC2CCCCC2)cc1-c1ccccc1C)C(=O)O`, in that order: 9.06 and 7.92.
In experiment [1], `CCS(=O)(=O)C[C@H](CC1CCCCC1)NCc1ccc(C(=O)N[C@@H](CCSC)C(=O)O)c(-c2ccccc2C)c1` had a pIC50 of 9.85. Besides, at 0.05 µM the inhibition in the experiment filed under Rattus norvegicus [5] was 59%.
`CSCC[C@H](NC(=O)c1ccc(CN[C@H](CO)CC2CCCCC2)cc1-c1ccccc1C)C(=O)O`: the pIC50 in experiment [1] was 9.80. This compound also gave a pEC50 in the experiment listed under Rattus norvegicus [2] of 6.72.
`CSCC[C@H](NC(=O)c1ccc(CN[C@H](/C=C/CC(C)C)CC2CCCCC2)cc1-c1ccccc1C)C(=O)O` had a pIC50 in experiment [1] of 9.66.
For the compound `CSCC[C@H](NC(=O)c1ccc(CN(CCC2CCCCC2)C(=O)OC(C)(C)C)cc1-c1ccccc1C)C(=O)O`, the pIC50 in experiment [1] is 9.77. The compound also had a pEC50 in the experiment listed under Rattus norvegicus [2] of 6.80.
For `CSCC[C@H](NC(=O)c1ccc(CN[C@H](C)CC2CCCCC2)cc1-c1ccccc1C)C(=O)O`, in that order: 9.15 and less than 6.00.
With `CSCC[C@H](NC(=O)c1ccc(CN(CCC2CCCCC2)C(C)=O)cc1-c1ccccc1C)C(=O)O`, the negative logarithm of the IC50 (pIC50) in experiment [1] is 8.54. In the experiment listed under Rattus norvegicus [2], the pEC50 is less than 6.00.
In turn, `CCS(=O)(=O)C[C@H](CC1CCCCC1)NCc1ccc(C(=O)N[C@@H](CCS(C)(=O)=O)C(=O)O)c(-c2ccccc2C)c1` showed a pIC50 in experiment [1] of 8.92. This compound registered an inhibition at 1 µM in the experiment filed under Rattus norvegicus [4] of 63%.
`CCCC[C@H](CC1CCCCC1)NCc1ccc(C(=O)N[C@@H](CCSC)C(=O)O)c(-c2ccccc2C)c1` showed a pIC50 in experiment [1] of 9.34. The pEC50 in the experiment listed under Rattus norvegicus [2] is 8.37.
The compound `CSCC[C@H](NC(=O)c1ccc(CNCCC2CCCCC2)cc1-c1ccccc1C)C(=O)O` showed a pIC50 in experiment [1] of 9.77. In the experiment filed under Rattus norvegicus [2], this compound had a pEC50 of 6.70.
In turn, `CSCC[C@H](NC(=O)c1ccc(CN[C@H](CO)C2CCCCC2)cc1-c1ccccc1C)C(=O)O` had a pIC50 in experiment [1] of 8.40.
The compound `CSCC[C@H](NC(=O)c1ccc(CN[C@H](CSc2ccccc2)CC2CCCCC2)cc1-c1ccccc1C)C(=O)O` showed a pIC50 in experiment [1] of 9.70. The pEC50 in the experiment listed under Rattus norvegicus [2] is 7.92.
Take `CSCC[C@H](NC(=O)c1ccc(CNC(CC2CCCCC2)CC2CCCCC2)cc1-c1ccccc1C)C(=O)O`: the pIC50 in experiment [1] was 9.60. The inhibition at 1 µM in the experiment listed under Rattus norvegicus [4] came out at 75%.
Turning to `CCSC[C@H](CC1CCCCC1)NCc1ccc(C(=O)N[C@@H](CCSC)C(=O)O)c(-c2ccccc2C)c1`, in experiment [1], the pIC50 was 9.70. Further, in the experiment listed under Rattus norvegicus [2], the pEC50 is 8.36.
As for `CSCC[C@H](NC(=O)c1ccc(CN[C@H](CSc2ccccc2C)CC2CCCCC2)cc1-c1ccccc1C)C(=O)O`, the pIC50 in experiment [1] was 9.38. The compound further returned an inhibition at 1 µM in the experiment filed under Rattus norvegicus [4] of 77%.
Turning to `CSCC[C@H](NC(=O)c1ccc(CN[C@H](CCCC(C)C)CC2CCCCC2)cc1-c1ccccc1C)C(=O)O`, in experiment [1], the pIC50 is 9.55. The compound further gave a pEC50 in the experiment listed under Rattus norvegicus [2] of 7.28.
Consider `CSCC[C@H](NC(=O)c1ccc(CN[C@@H](CO)CC2CCCCC2)cc1-c1ccccc1C)C(=O)O`, for which the negative logarithm of the IC50 (pIC50) in experiment [1] is 7.92.
